Data on 14 molecules can be found in ChEMBL document CHEMBL1133753, “6-N-Acyltriciribine analogues: structure-activity relationship between acyl carbon chain length and activity against HIV-1” (J Med Chem, 2000).

The subject of assay [1] is HFF. The assay can be described thus: Antiviral activity against HCMV was determined by plaque reduction assay using HFF cells. Format: functional, cell-based. The conditions noted are these: Homo sapiens. A general note: Plaques are areas of infected cells; plaque reduction assays count them against a control.
Assay [2] deals with CEM-SS. The assay can be described thus: Visual cytotoxicity was scored on CEM-SS cells. Format: functional, cell-based. Particulars: Homo sapiens.
For assay [3], the system named is HFF. Description: Visual cytotoxicity was scored on uninfected HFF cells. It is filed as functional, cell-based. Particulars: Homo sapiens.
The nature of assay [4]: (§1) Cytotoxicity measured as Inhibition of KB cell growth was assessed. Format: functional, cell-based. The conditions noted are these: Homo sapiens.
Assay [5] in a line: Antiviral activity against HSV-1 was determined using BSC-1 cells by an enzyme-linked immunosorbent assay (ELISA). Format: functional, cell-based. The conditions noted are these: Cercopithecidae. (In general: In an ELISA, binding on a coated surface is turned into a signal by an enzyme label.)
Assay [6] relates to CEM-SS. The assay can be described thus: Intracellular phosphorylation (10 uM) in uninfected CEM-SS cells was studied. Format: functional, cell-based. Particulars: Homo sapiens. The procedure, abridged: (§2)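 Uninfected cells grown in suspension with compound at the stated extracellular concentration for 5 or 24 h. Cells pelleted and washed in cold Puck's saline with glucose. Nucleotides extracted with 0.6 N TCA on ice, neutralized with freon/0.5 M triethylamine, then separated by reverse-phase C18 HPLC (formic acid pH 2.5 to 50% methanol gradient), UV 254/290 nm; peaks identified by electrospray MS in a separate run. TCN-P quantified against standards and converted to μM using 1.9 pL/cell.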

The nature of assay [7]: as §1. Format: cell-based. The conditions noted are these: Homo sapiens. An outline of the steps: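 KB cells plated at 5000/well and incubated overnight at 37 °C. Compound added in triplicate at eight concentrations, then 48 h at 37 °C in CO₂ (two population doublings). Cells fixed with 95% ethanol, stained with 0.1% crystal violet, dye eluted with acidified ethanol and read at 570 nm. IC50 taken from linear regression of % inhibition vs log concentration.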

For assay [8], the system named is CEM-SS. The assay can be described thus: Intracellular phosphorylation (100 uM) in uninfected CEM-SS cells was studied after 24 hrs of Incubation. Format: functional, cell-based. The conditions noted are these: Homo sapiens. An outline of the steps:
as §2

The test system of assay [9] is CEM-SS. Description: Intracellular phosphorylation (10 uM) in uninfected CEM-SS cells was studied after 24 hrs of Incubation. The conditions noted are these: Homo sapiens. It is filed as functional, cell-based. The procedure, abridged: as §2
Assay [10] is filed under the species Homo sapiens. Description: Intracellular phosphorylation (100 uM) in uninfected AA2 cells was studied, after 5 hrs of Incubation. It is filed as functional, cell-based. An outline of the steps: as §2
For assay [11], the system named is CEM-SS. The assay can be described thus: Intracellular phosphorylation (100 uM) studied, after 5 hrs of Incubation. Format: functional, cell-based. The conditions noted are these: Homo sapiens. An outline of the steps: as §2
Assay [12] in a line: Antiviral activity was evaluated by RT (reverse transcriptase) activity in cells acutely infected with HIV-1.

In general, IC50 refers to the point on the concentration scale where inhibition reaches its midpoint. The low end stands for inhibition by little substance, the high end for a need for much substance.

A value given as a limit tells only on which side of the number the result lay.

As for `CCCC(=O)NC1=NN(C)c2ncnc3c2c1cn3C1O[C@H](CO)[C@@H](O)[C@H]1O` (some centres undefined), the IC50 in assay [1] is 10 µM; in assay [2] it was > 100 µM; in assay [3] it was 100 µM; in [4] it was 100 µM; in assay [5] it was > 100 µM.
On to `CCCCCCCCC(=O)NC1=NN(C)c2ncnc3c2c1cn3C1O[C@H](CO)[C@@H](O)[C@H]1O` (some centres undefined), for which the IC50 in [1] is 12 µM; in assay [2] it was 32 µM; in assay [3], 21 µM; in assay [4], 65 µM; in assay [5], > 100 µM. In addition, in assay [6], the Concentration worked out at 243 µM.
Regarding `CCCCCCCCCC(=O)NC1=NN(C)c2ncnc3c2c1cn3C1O[C@H](CO)[C@@H](O)[C@H]1O` (some centres undefined), the half-maximal inhibitory concentration (IC50) in assay [1] was 12 µM; in [2], 32 µM; in assay [3] it was 21 µM; in assay [4] it was 40 µM; in assay [5] it was > 100 µM.
For the molecule `CN1N=C(NC(=O)C(C)(C)C)c2cn(C3O[C@H](CO)[C@@H](O)[C@H]3O)c3ncnc1c23` (some centres undefined), the IC50 in assay [1], in [2], in assay [3], in assay [4] and in [5] was > 100 µM in each case.
In the case of `CC(C)C(=O)NC1=NN(C)c2ncnc3c2c1cn3C1O[C@H](CO)[C@@H](O)[C@H]1O` (some centres undefined), the 50% inhibitory concentration (IC50) in [1], in [2], in assay [3], in assay [4] and in assay [5] was > 100 µM each time.
As for `CCC(=O)NC1=NN(C)c2ncnc3c2c1cn3C1O[C@H](CO)[C@@H](O)[C@H]1O` (some centres undefined), the IC50 was 40 µM in assay [1]; > 100 µM in assay [7]; > 100 µM in assay [2]; 100 µM in assay [3]; > 100 µM in assay [5].
Consider `CCCCCCCCCCCC(=O)NC1=NN(C)c2ncnc3c2c1cn3C1O[C@H](CO)[C@@H](O)[C@H]1O` (some centres undefined), for which the IC50 in assay [1] is 12 µM; in assay [2], 32 µM; in assay [3] it was 21 µM; in assay [4], 75 µM; in assay [5], 45 µM.
Turning to `CCCCCCCC(=O)NC1=NN(C)c2ncnc3c2c1cn3C1O[C@H](CO)[C@@H](O)[C@H]1O` (some centres undefined), the IC50 is 12 µM in [1]; 32 µM in assay [2]; 21 µM in assay [3]; 40 µM in [4]; > 100 µM in [5].
On the same counts, the results for `CN1N=C(NC(=O)c2ccccc2)c2cn(C3O[C@H](CO)[C@@H](O)[C@H]3O)c3ncnc1c23` (some centres undefined) are > 100 µM, > 100 µM, > 100 µM, > 100 µM and > 100 µM.
Turning to `CCCCC(=O)NC1=NN(C)c2ncnc3c2c1cn3C1O[C@H](CO)[C@@H](O)[C@H]1O` (some centres undefined), the Concentration in assay [8] turned out to be 710 µM. For the same molecule, the IC50 in assay [1] was 0.45 µM; in [2] it was 32 µM; in assay [3], > 100 µM; in [4], 30 µM; in assay [5], > 100 µM.
For the molecule `CCCCCCC(=O)NC1=NN(C)c2ncnc3c2c1cn3C1O[C@H](CO)[C@@H](O)[C@H]1O` (some centres undefined), the half-inhibitory concentration (IC50) in [1] is 11 µM; in assay [2] it was 32 µM; in [3], 32 µM; in [4], 30 µM; in assay [5] it was > 100 µM. Also, the Concentration stood at 225 µM in assay [9], 48 µM in assay [10] and 850 µM in assay [11].
Take `CCCCCC(=O)NC1=NN(C)c2ncnc3c2c1cn3C1O[C@H](CO)[C@@H](O)[C@H]1O` (some centres undefined): the half-inhibitory concentration (IC50) in assay [1] was 8.8 µM; in assay [2] it was 45 µM; in [3], 100 µM; in assay [4] it was 40 µM; in assay [5], > 100 µM.
On the same counts, the results for `CC(=O)NC1=NN(C)c2ncnc3c2c1cn3C1O[C@H](CO)[C@@H](O)[C@H]1O` (some centres undefined) are > 100 µM, > 100 µM, > 100 µM, > 100 µM and > 100 µM.
For the molecule `CN1N=C(N)c2cn([C@@H]3O[C@H](COP(=O)(O)O)[C@@H](O)[C@H]3O)c3ncnc1c23` [TRICIRIBINE PHOSPHATE], the IC50 in assay [12] is 0.04 µM; in assay [2], > 1 µM; in assay [4] it was 10 µM; in assay [5] it was 20 µM.
